Shown are actives, neighbours in structure and some others; about 2.6% of the full set was active somewhere.
ERAP1 HTS inh: inhibitors of human ERAP1 aminopeptidase. recombinant ERAP1, Leu-AMC fluorescence, 60 min. inhibition, % at 10.7 µM. 340,000 compounds, 0.15% hits. Q9NZ08;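 active means mean replicate inhibition of at least 30%, or all replicates individually reaching that 30% level; inactive means mean below 30% and not every replicate reaching it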;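 further: 0% = neutral control wells and 100% = L-leucinethiol positive control wells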
Target sequence (Q9NZ08 whole entry, looked up): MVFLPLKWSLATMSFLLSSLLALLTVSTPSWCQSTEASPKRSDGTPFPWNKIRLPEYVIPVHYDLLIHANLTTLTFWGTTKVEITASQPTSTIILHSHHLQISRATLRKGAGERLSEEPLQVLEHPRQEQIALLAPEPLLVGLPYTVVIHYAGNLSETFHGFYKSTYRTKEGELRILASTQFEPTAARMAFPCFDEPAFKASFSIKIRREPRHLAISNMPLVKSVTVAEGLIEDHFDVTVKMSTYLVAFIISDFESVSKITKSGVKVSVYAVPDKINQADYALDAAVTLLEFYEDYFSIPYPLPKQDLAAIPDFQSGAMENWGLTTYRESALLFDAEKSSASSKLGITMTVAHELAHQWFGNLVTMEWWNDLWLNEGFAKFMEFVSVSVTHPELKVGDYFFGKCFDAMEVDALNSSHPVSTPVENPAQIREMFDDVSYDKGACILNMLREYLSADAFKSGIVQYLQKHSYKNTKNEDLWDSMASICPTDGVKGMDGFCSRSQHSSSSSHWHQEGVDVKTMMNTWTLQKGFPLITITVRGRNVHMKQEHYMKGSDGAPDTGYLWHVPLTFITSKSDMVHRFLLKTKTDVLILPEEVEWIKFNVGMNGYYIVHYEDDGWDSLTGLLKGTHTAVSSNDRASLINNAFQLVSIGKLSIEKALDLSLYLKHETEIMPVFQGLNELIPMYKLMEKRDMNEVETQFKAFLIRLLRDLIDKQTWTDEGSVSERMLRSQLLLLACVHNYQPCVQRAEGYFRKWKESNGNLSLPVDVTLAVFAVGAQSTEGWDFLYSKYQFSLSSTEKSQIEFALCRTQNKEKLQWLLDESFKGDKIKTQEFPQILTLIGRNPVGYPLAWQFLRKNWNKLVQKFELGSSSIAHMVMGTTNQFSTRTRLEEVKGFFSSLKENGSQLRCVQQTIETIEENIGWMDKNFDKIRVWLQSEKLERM
INS-1E GSIS act: primary screen for activators of insulin secretion dependent on glucose, INS-1E cells, GLuc reporter luminescence | INS-1E GLuc reporter insulin secretion, 2-3 h | activation, % at 16.6 µM | 370,000 compounds, 0.61% hits | AID 743287;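 active means lowest replicate activation of at least 40%, so every replicate reaches that level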;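 further: 0% = median of neutral control wells and 100% = median of IBMX positive control wells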
E-selectin induc: E-selectin induction on HUVECs. HUVEC E-selectin immunofluorescence imaging; normalized: neutral wells 0, TNF-alpha wells 100. activation, % at 7.58 µM. 260,000 compounds, 0.37% hits;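 active means mean E-selectin-positive cell signal at least 10% of the positive control, reached in at least 60% of replicates, without over 20% cell loss; inconclusive means no rule given, readout overlaps actives, possibly toxicity-flagged; inactive means the rest, including those meeting only one limit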
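Test system: HUVEC | Signal: Immunofluorescence imaging | Read-out: Percent E-selectin-positive cells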
CFTR F508del cor: CFTR F508del correction in bronchial cells; activity (quench increase), % at 7.58 µM; CFBE cells, YFP halide quenching; stimulated with forskolin plus potentiator P3; % fluorescence drop versus neutral controls; 350,000 compounds, 0.36% hits;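 active means mean added fluorescence quench of at least 8% versus neutral control, with both replicates also reaching 8%; inconclusive means only one of the mean or replicate conditions met; inactive means mean below 8% and not both replicates reaching 8%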;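 further: cells transiently co-express mutant CFTR-F508del with the halide-sensitive YFP; corrector assay measuring rescue of mutant channel to the surface after 24 h compound exposure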
miR-122 sensor: miR-122 inhibition in Huh7 cells. AID 602342. Huh7 miR-122 Renilla luciferase sensor, 48 h; neutral wells = 0, positive control = 100. activation (reporter increase), % at 12.5 µM. 340,000 compounds, 0.3% hits;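 active means mean replicate activation score at least 90 and every replicate individually at or above 90; inconclusive means only one of the two criteria met; inactive means neither criterion met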;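 further: higher luciferase means less miR-122 activity so hits act as miR-122 inhibitors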
DENV2 CPE: protects cells from dengue virus 2 cytopathic effect | DENV2-infected cells, cytopathic effect rescue, plate reader | CPE inhibition, % at 9.99 µM | 350,000 compounds, 1.7% hits | AID 651640; in the data active means CPE inhibition above about 20%, passing the limit was not always enough; inconclusive means no clear call, values can overlap the other calls; tested in BHK-21 cells;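 further: 0% = median of neutral control wells and 100% = median of positive control wells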
* = called active by the depositor; ? = inconclusive; · = no result given; ! = repeats disagree; [ ] = remark or other dose.

SMILES	ERAP1 HTS inh	INS-1E GSIS act	E-selectin induc	CFTR F508del cor	miR-122 sensor	DENV2 CPE
O=[N+]([O-])c1ccc(Cl)cc1N/N=C/c1ccncc1	-2	2	0	0	2	8
C[C@H](CO)N1C[C@H](C)[C@@H](CN(C)C(=O)C2CCC2)Oc2cc(-c3ccc(F)cc3)ccc2S1(=O)=O	·	0	0	-5	18[16.7 µM]	·
C[C@@H]1CN([C@@H](C)CO)C(=O)c2cc(NC(=O)Nc3ccc(F)cc3)ccc2O[C@@H](C)CCCCO[C@H]1CN(C)S(=O)(=O)c1ccccc1	-1	3	0	-4	22[16.7 µM]	124*
O=C(NCc1ccccc1)C(c1ccncc1)n1c(=O)c(-c2ccccc2)nc2ccccc21 (stereo not drawn)	-2	45*	0	0	·	40*
CCOC(=O)c1c(NC(C)=O)sc2c(OCC(O)CNC(C)(C)C)c(Br)ccc12 (stereo not drawn)	·	45*	·	·	1	·
C[C@@H]1CN([C@H](C)CO)C(=O)c2cc(NC(=O)NC3CCCCC3)ccc2O[C@@H]1CN(C)Cc1ccncc1	-2	5	0	-1	-2[16.7 µM]	30*
CCOC(=O)c1cc(-c2ccncc2)nc2c1c(C)nn2-c1ccccn1	·	66*	·	·	-5	·
COc1ccc(C)cc1NS(=O)(=O)c1ccc2c(c1)CCN2C(C)=O	0	9	0	3	92*	-5
CC[C@@]1(O)C(=O)OCc2c1cc1n(c2=O)Cc2cc3c(N)cccc3nc2-1	0	·	0	1	·	-8
O=C1N[C@H](Cc2ccccc2)COCc2cnnn2CC[C@@H]1Cc1ccc(-c2ccccc2)cc1	·	-8	·	·	·	·
Cc1ccc(S(=O)(=O)N(C)C[C@@H]2OCCCC[C@H](C)Oc3ccc(NS(=O)(=O)c4c(C)noc4C)cc3C(=O)N([C@@H](C)CO)C[C@@H]2C)cc1	-2	-2	·	-3	-8[16.7 µM]	81*
CC(=O)N[C@H]1C[C@@H]2O[C@@H](CO)CC[C@@H]2O[C@@H]1CCc1ccc(-c2ccc(F)cc2)cc1	-2	·	·	-3	·	13
COc1ccc(-n2nnnc2C2(C)CCC(=O)N2Cc2ccccc2)cc1 (stereo not drawn)	1	28	0	-1	·	63*
CCCNC(=O)N1[C@H](C#N)[C@H](c2ccc(C#Cc3ccc(F)cc3)cc2)[C@@H]1CO	1	-3	0	8.4*	·	-14
CSc1ccccc1NC(=O)COC(=O)CCC(=O)c1ccc(F)cc1	-3	-6	0	8.1*	9	7
COc1ccc2nc(NN=Cc3cccc(C)n3)cc(C)c2c1	-3	38	0	-3	·	54*
COC(=O)c1cc(Cl)cc2c(C)c(C3(O)CCCCC3)[nH]c12	4	-3	0	-2	-9	-18
C/C=C/c1ccc([C@@H]2[C@@H](CO)N(C(C)=O)[C@@H]2CN(CC)C(=O)CN(C)C)cc1	-2	18	0	0	0[16.7 µM]	5
CC(C)CN1CCN(C(=O)COC(=O)c2ccc(S(C)(=O)=O)c([N+](=O)[O-])c2)CC1	·	138*	-1	-4	-4	-11
CO[C@@H]1CN(C)C(=O)c2ccc(NC(=O)Nc3cccc(F)c3)cc2OC[C@@H](C)NC[C@H]1C	-1	2	1	-3	·	3
Cc1noc(C)c1S(=O)(=O)Nc1ccc2c(c1)C(=O)N([C@H](C)CO)C[C@H](C)[C@H](CN(C)Cc1ccc(C(=O)O)cc1)OCCCC[C@H](C)O2	-6	2	1	0	10[16.7 µM]	-3
COc1ccc(S(=O)(=O)N[C@H]2CC[C@H](CC(=O)O)O[C@H]2CO)cc1	0	15	0	2	·	-1
Cc1ccc(S(=O)(=O)N[C@H]2CC[C@H](CCn3cc(-c4cccnc4)nn3)O[C@@H]2CO)cc1	1	2	0	0	·	5
O=C(NCc1ccccc1)C(c1ccccc1F)n1c(=O)c(-c2ccccc2)nc2ccccc21 (stereo not drawn)	0	-1	0	0	·	-13
O=C(Nc1ccc(F)cc1)N[C@@H]1CC[C@H](CCn2cc(C3(O)CCCC3)nn2)O[C@H]1CO	1	8	1	-1	·	·
SMILES	ERAP1 HTS inh	INS-1E GSIS act	E-selectin induc	CFTR F508del cor	miR-122 sensor	DENV2 CPE
C[C@@H]1CN([C@H](C)CO)C(=O)c2cc(NS(=O)(=O)c3ccc(Cl)cc3)ccc2O[C@H]1CN(C)Cc1ccccc1	0	-22	·	0	3[16.7 µM]	-2
CC(=O)N1CC(=O)N2[C@H](C1)[C@H](c1ccc(-c3ccc(C)cc3)cc1)[C@@H]2CO	2	-13	0	-1	·	2
COCC(=O)N(C)C[C@@H]1Oc2ncc(C#CC(C)(C)O)cc2C(=O)N([C@@H](C)CO)C[C@H]1C	-4	28	0	1	20[16.7 µM]	3
CCCCOc1ccc(/C=C/C(=O)OCC(=O)NC2CCS(=O)(=O)C2)cc1OCC (stereo not drawn)	2	45*	0	-2	·	0
C[C@@H]1CCCCO[C@@H](CN(C)S(=O)(=O)c2ccccc2)[C@@H](C)CN([C@H](C)CO)C(=O)c2cc(NC(=O)Nc3ccccc3)ccc2O1	1	17	·	1	2[16.7 µM]	65*
COc1ccc(C)cc1S(=O)(=O)N(C)CC(=O)N1CCN(C)CC1	·	·	·	·	-2	·
C[C@@H]1CCCCO[C@H](CN(C)Cc2ccc(Cl)c(Cl)c2)[C@H](C)CN([C@@H](C)CO)C(=O)c2cc(NC(=O)c3ccccc3)ccc2O1	1	-19	0	-1	-13[16.7 µM]	82*
Cc1noc(C)c1NC(=O)N(C)C[C@H]1OCCCC[C@@H](C)Oc2ccc(NS(=O)(=O)c3ccccc3)cc2C(=O)N([C@H](C)CO)C[C@H]1C	-2	-7	0	-1	4[16.7 µM]	70*
COc1ccc(-c2ccc(SCC(=O)N3CCOCC3)nn2)cc1OC	·	84*	·	·	-8	·
NC(=O)c1ncn([C@@H]2O[C@H](C(=O)N[C@H](Cc3c[nH]c4ccccc34)C(=O)N3CCN(CC(=O)N4CCCC4)CC3)[C@@H](O)[C@H]2O)n1	1	-3	?	3	·	21*
C[C@@H](NC(=O)C[C@H]1C=C[C@@H](NC(=O)Cc2ccccn2)[C@@H](CO)O1)c1ccccc1	-2	10	0	-1	·	2
Cc1cc(NC(=O)CSCC(=O)Nc2nc3ccccc3s2)no1	-3	13	1	-2	·	45*
CC(=O)N(C)C[C@H]1[C@@H](c2ccc(C#CC(C)C)cc2)[C@@H](CO)N1C(=O)C1CCC1	0	-4	0	1	·	9
CCOc1ccc(CCNC(=O)COC(=O)c2nc(Cl)ccc2Cl)cc1OCC	3	44*	4	5	·	-4

Screens: PubChem, Broad Institute
